Assay results published in ChEMBL document CHEMBL4765370, “Design, synthesis, and biological evaluation of aryl piperazines with potential as antidiabetic agents via the stimulation of glucose uptake and inhibition of NADH:ubiquinone oxidoreductase” (Eur J Med Chem, 2020).

Key:
[1] = system: C2C12; experiment: Induction of glucose uptake in mouse C2C12 cells assessed as [3H]2-deoxyglucose uptake preincubated for 16 hrs followed by followed by [3H]2-deoxyglucose addition and measured after 10 mins by liquid scintillation counting method; type: functional
Summary of the method: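 C2C12 mouse myoblasts were grown in high-glucose DMEM with 10% FBS. At 80% confluence they were differentiated into myotubes with 2% horse serum. Myotubes were exposed to compound (10 µM) for 16 h in medium with 0.1% horse serum, then washed with KRB pH 7.4 and given 1 µCi/mL [3H]-2-deoxyglucose for 10 min at 37 °C. After ice-cold washes and 0.1% SDS lysis, scintillation counts were normalised to BCA protein. Results are fold change vs DMSO, mean ± SEM, one-way ANOVA.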

[2] = Apparent permeability in MDCK-MDR1 cells at 10 uM after 30 mins by LC-MS/MS analysis; type: ADME, cell-based, Canis lupus familiaris; settings: dog
Summary of the method: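 Test article was taken from a 10 mM DMSO stock and diluted in DMEM to a final 10 µM donor solution, with 10 µM propranolol as internal standard. It was applied to hMDR1-MDCK monolayers on filters. Transfer to the receiver compartment was measured over 30 min in both directions, apical-to-basolateral and basolateral-to-apical. Quantification was by LC-MS/MS, n = 3.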

[3] = Inhibition of NADH:ubiquinone oxidoreductase in rat liver mitochondria incubated for 3 mins

Row | SMILES | fold change (FC) [1] | Papp at 0.5 h, 10 µM [2] [×10⁻⁶ cm/s] | IC50 [3] [µM]
1 | O=C(O)CCCCCCCC(=O)N1CCN(c2ccc(C(F)(F)F)cc2)CC1 | 1.38 |  | 
2 | COC(=O)CCCc1cccs1 | 1.09 |  | 
3 | CC(C)NCC(O)COc1cccc2ccccc12 (centres undefined) [PROPRANOLOL] |  | 21.8 | 
4 | FC(F)(F)c1ccc(N2CCN(CCCCc3cccs3)CC2)cc1 | 1.36 |  | 
5 | O=C(CCSc1cccs1)N1CCN(c2ccc(C(F)(F)F)cc2)CC1 | 2.14 |  | 14
6 | O=C(CCCc1cccs1)N1CCC(c2ccc(C(F)(F)F)cc2)CC1 | 2.14 |  | 15
7 | FC(F)(F)c1cnc(N2CCNCC2)c(Cl)c1 | 1.16 |  | 
8 | O=C(CCC(=O)N1CCN(c2ccc(C(F)(F)F)cn2)CC1)c1cccs1 | 1.22 |  | 
9 | O=C(CCCc1cccs1)Nc1ccc(C(F)(F)F)cc1 | 1.11 |  | 92
10 | O=C(CCCc1cccs1)N1CCN(c2ccc(C(F)(F)F)cn2)CC1 | 1 |  | 
11 | O=C(CCCc1cccs1)N1CCN(c2ccccc2)CC1 | 0.96 |  | 133
12 | O=C(CCc1cccs1)N1CCN(c2ccc(C(F)(F)F)cc2)CC1 | 1.09 |  | 
13 | O=C(CCSc1cccs1)N1CCN(c2ncc(C(F)(F)F)cc2Cl)CC1 | 1.31 |  | 
14 | O=C(CCCc1cccs1)N1CCN(c2cc(C(F)(F)F)cc(C(F)(F)F)c2)CC1 | 1.42 |  | 
15 | O=C(CCCc1cccs1)N1CCN(c2ccc(C(F)(F)F)c(Cl)n2)CC1 | 1.22 |  | 
16 | O=C(CCCc1cccs1)N1CCN(c2ccc(C(F)(F)F)cc2Br)CC1 | 1.02 |  | 
17 | CN1CCN(C(=O)CCCc2cccs2)CC1 | 0.84 |  | 161
18 | O=C(CCC(=O)N1CCN(c2ncc(C(F)(F)F)cc2Cl)CC1)c1cccs1 | 1.26 |  | 
19 | O=C(CCCc1cccs1)N1CCN(C2CCCCC2)CC1 | 1.29 |  | 
20 | Nc1ccc(N2CCN(C(=O)CCCc3cccs3)CC2)cc1 | 1.32 |  | 
21 | O=C(O)CCCc1cccs1 | 1.16 |  | 
22 | Cc1ccc(N2CCN(C(=O)CCCc3cccs3)CC2)cc1 | 1 |  | 

Row | SMILES | fold change (FC) [1] | Papp at 0.5 h, 10 µM [2] [×10⁻⁶ cm/s] | IC50 [3] [µM]
23 | CC(=O)N1CCN(c2ccc(C(F)(F)F)cc2)CC1 | 1.43 |  | 
24 | O=C(CCCCc1ccccc1)N1CCN(c2ccc(C(F)(F)F)cc2)CC1 | 1.95 |  | 6
25 | O=C(CCC(=O)N1CCN(c2ccc(C(F)(F)F)cc2)CC1)c1cccs1 | 1.19 |  | 
26 | O=C(CCCc1cccs1)N1CCN(c2ccccc2C(F)(F)F)CC1 | 0.85 |  | 
27 | CCCCC(=O)N1CCN(c2ccc(C(F)(F)F)cc2)CC1 | 1.28 |  | 
28 | O=C(CCCc1cn[nH]c1)N1CCN(c2ccc(C(F)(F)F)cc2)CC1 | 1.35 |  | 
29 | O=C(CCCCc1cccs1)N1CCN(c2ccc(C(F)(F)F)cc2)CC1 | 1.78 |  | 60
30 | O=C(CCCCCc1cccs1)N1CCN(c2ccc(C(F)(F)F)cc2)CC1 | 1.33 |  | 
31 | O=C(CCCc1cccs1)N1CCN(c2ncc(C(F)(F)F)cc2Cl)CC1 | 1.13 |  | 
32 | CCCCCCCC(=O)N1CCN(c2ccc(C(F)(F)F)cc2)CC1 | 1.38 |  | 
33 | O=C(CCC(=O)N1CCC(c2ccc(C(F)(F)F)cc2)CC1)c1cccs1 | 1.31 |  | 
34 | O=C(CCc1ccco1)N1CCN(c2ccc(C(F)(F)F)cc2)CC1 | 1.11 |  | 
35 | O=C(CCCc1cccs1)N1CCN(c2ccc(F)cc2)CC1 | 1.16 |  | 
36 | COC(=O)CCCCCCCC(=O)N1CCN(c2ccc(C(F)(F)F)cc2)CC1 | 1.08 |  | 
37 | COCCNC(=O)CCCCCCCC(=O)N1CCN(c2ccc(C(F)(F)F)cc2)CC1 | 2.35 |  | 
38 | O=C(CCCc1cccs1)N1CCN(c2ccc([N+](=O)[O-])cc2)CC1 | 1.06 |  | 17
39 | O=C(CCCc1cccs1)NNc1ccc(C(F)(F)F)cc1 | 1.24 |  | 
40 | O=C(CCCc1cccs1)N1CCN(c2ccc(C(F)(F)F)cc2Cl)CC1 | 1.58 |  | 46
41 | O=C(c1cccs1)N1CCN(c2ccc(C(F)(F)F)cc2)CC1 | 0.93 |  | 
42 | O=C(CCCc1cccs1)N1CCC(c2ccccc2)CC1 | 1.25 |  | 
43 | O=C(Cc1cccs1)N1CCN(c2ccc(C(F)(F)F)cc2)CC1 | 1.33 |  | 
44 | CN1CCN(c2ncc(C(F)(F)F)cc2Cl)CC1 | 0.92 |  | 67
